AP ELISA ortho: alternative pathway complement inhibition, orthogonal assay; Human serum alternative complement pathway, LPS-coated ELISA, C3 deposition; tested in compound mixtures; inhibition, % at 5 µM; 62,000 tested, 0.08% active;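 active = inhibition above 30% in each of the two pooled mixtures holding the compound, so the lower value exceeds 30%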;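 also: 0% = serum in Mg-EGTA without compound and 100% = EDTA serum blank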
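Assay system: Human serum alternative complement pathway, C3 deposition on LPS-coated wells | Incubation: 1 h serum-compound exposure at 37 °C | Doses: 5 µM per compound in ten-compound mixtures | Read-out: Percent inhibition | Technique: ELISA with HRP anti-human C3 antibody, TMB substrate, absorbance 450 nm | Replication: Two pool placements per compound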
D1 allo mod: allosteric modulators of human D1 dopamine receptor. P21728. HEK293 D1, CRE-luciferase, dopamine EC30 potentiation; actives deviate in either direction. B-score at 10 µM. 58,000 tested, 5.9% active. AID 641;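 active = luminescence count or its row- and column-corrected plate score outside the 99.7% band of the plate's sample wells, on either side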
hDAT+cocaine: human DAT dopamine uptake with cocaine, either direction; Q01959; LLC-PK1 hDAT cells, [14C]-dopamine uptake with cocaine IC80; actives deviate in either direction; B-score at 10 µM; 110,000 tested, 1.3% active; AID 449768;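 active = Z score or B-score, a plate-position-corrected score, falls beyond the plate's 99.7% confidence bounds, in either direction; inactive = both scores lie inside the 99.7% bounds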;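 also: scored against the spread of the other compound wells on the same plate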
Target sequence (Q01959 whole entry, looked up): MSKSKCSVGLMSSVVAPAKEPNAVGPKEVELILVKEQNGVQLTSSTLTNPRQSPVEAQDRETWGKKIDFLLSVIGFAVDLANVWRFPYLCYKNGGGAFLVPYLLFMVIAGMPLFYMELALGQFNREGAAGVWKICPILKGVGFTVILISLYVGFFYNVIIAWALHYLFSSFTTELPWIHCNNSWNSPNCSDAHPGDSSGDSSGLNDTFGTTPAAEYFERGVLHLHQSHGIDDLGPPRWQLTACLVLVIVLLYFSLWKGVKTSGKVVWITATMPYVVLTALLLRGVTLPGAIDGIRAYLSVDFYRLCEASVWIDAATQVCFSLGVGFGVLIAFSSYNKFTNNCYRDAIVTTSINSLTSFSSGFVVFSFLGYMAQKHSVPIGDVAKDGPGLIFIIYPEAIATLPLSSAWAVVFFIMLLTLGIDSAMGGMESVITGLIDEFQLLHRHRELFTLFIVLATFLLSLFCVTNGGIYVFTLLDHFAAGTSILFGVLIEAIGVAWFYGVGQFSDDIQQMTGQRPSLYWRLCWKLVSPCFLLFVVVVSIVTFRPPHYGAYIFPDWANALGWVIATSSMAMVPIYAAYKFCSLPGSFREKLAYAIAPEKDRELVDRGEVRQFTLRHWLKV
WNV NS2B-NS3 inh: blocks West Nile virus NS2B-NS3 protease activity; AID 577; P06935; 65,000 tested, 0.18% active; WNV NS2B-NS3 protease, fluorogenic substrate Ex360/Em465; hits give low values; z-score (no concentration beside the values); in the data active = z-score below about -3
D1 mod confirm: confirmation of human D1 dopamine receptor allosteric modulators | HEK293 D1 CRE-luciferase, dopamine EC30 potentiation; hits give high values | luminescence at 10 µM | 2,200 tested, 88% active | shares compounds with D1 allo mod;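 active = luminescence in either of two replicates above the same-plate mean plus 3 SD of the low-dose dopamine control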
D1 ag no DA: D1 (human) signaling in absence of dopamine; AID 646; luminescence at 10 µM; 1,900 tested, 0.8% active; HEK293 D1 CRE-luciferase, luminescence, no dopamine; hits give high values; shares compounds with D1 allo mod; in the data active = luminescence above about 3900
Isoprot counter: counter-screen for D1 modulators: isoproterenol response in HEK293 cells. luminescence at 10 µM. 2,200 tested, 63% active. shares compounds with D1 allo mod. AID 647. HEK293 D1 CRE-luciferase, isoproterenol EC30 counter-screen; hits give high values;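 active = luminescence in either replicate above plate mean of wells with a partly effective reference agonist dose plus 3 SD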;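 also: isoproterenol raises cAMP through native beta-adrenoceptor Gs so signal bypasses D1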
An asterisk follows results filed as active; nt = not tested or not shown. Only a selection was taken, and hits are over-represented in it overall.

SMILES | AP ELISA ortho | D1 allo mod | hDAT+cocaine | WNV NS2B-NS3 inh | D1 mod confirm | D1 ag no DA | Isoprot counter
COc1ccc2c(C)cc(=O)oc2c1C | 1 | 5.7* | -1.3 | -1.1 | 11556* | nt | 3204*
CCCCc1nc2n[nH]c(N)c2c2c1CCCC2 | -2 | 21* | 0.91 | 0.93 | 20280* | 1464 | 6316*
CC(=O)N=c1sc2nc3ccccc3nc2n1N(C(C)=O)C(C)=O | 10 | 2.8* | 0.33 | -0.89 | 8388* | 1468 | 2452
Brc1cnc(N2CCCCC2)nc1N1CCOCC1 | nt | nt | 0.82 | nt | nt | nt | nt
COc1ncnc2sc(-c3ccccc3)cc12 | -3 | 2.8* | -0.28 | -0.5 | 10684* | 1684 | 3504*
COc1cc2c(cc1OC)CN(C(=O)c1ccccc1C(=O)O)CC2 | 23 | 0.17 | -0.46 | -1.1 | nt | nt | nt
COC(=O)C1CCN(S(=O)(=O)c2c(C)n(C)c(=O)n(C)c2=O)CC1 | 17 | 1.4* | -1 | 0.86 | 7080 | 1560 | 2500
COc1ccc(-c2noc(COc3ccccc3OC)n2)cc1OC | 8 | 11* | -0.064 | -1.8 | 17132* | 1668 | 6484*
O=C(CCC(=O)c1ccc(F)cc1)OC1CCOC1=O (stereo unspecified) | 3 | 0.053 | -1.3 | -0.31 | nt | nt | nt
CCSc1oc(-c2cccs2)nc1S(=O)(=O)c1ccccc1 | 6 | 15* | -0.46 | -0.34 | 18740* | 1592 | 3712*
CCCc1nc2sc3ccccc3c(=O)c2c(=O)n1Cc1ccco1 | 3 | 4.6* | nt | 0.94 | 9128* | 1636 | 3532
COc1ccc2c(C)c(C(=O)NCC(C)O)oc2c1OC (stereo unspecified) | -1 | 7.5* | -1.2 | -1.1 | 11688* | 1436 | 3188*
Cc1cc(-c2ccccc2)c(C#N)c(SCC(N)=O)n1 | 20 | 5* | 0.041 | -0.72 | 8124* | 1568 | 2596
Cc1ccc(-c2nnc(CSc3nc(C)nc4sc(C)c(C)c34)o2)cc1 | 9 | -0.6 | -0.49 | -0.49 | nt | nt | nt
CCCCn1c(SCc2ccc(Cl)cc2)nc2c1c(=O)[nH]c(=O)n2C | 14 | 7.4* | -0.11 | 0.38 | 25640* | 1752 | 8420*
CCN(CC)C(=O)c1sc(NC(=O)Cc2cccs2)c(C#N)c1C | 10 | 6.9* | 1.1 | -4.4* | 11496* | 1544 | 2856
CCOc1ccc(Br)cc1-c1noc(-c2cccs2)n1 | 12 | 6.7* | -0.3 | -0.31 | 22604* | 1692 | 4336*
CSc1nccc(Nc2ccccc2)c1C#N | -3 | nt | 0.033 | 0.01 | nt | nt | nt
COc1cccc(-c2cc(C(F)(F)F)n3nc(N)nc3n2)c1 | 7 | 7.3* | 0.036 | 0.02 | 15000* | 1596 | 6680*
CC(C)(C)C(=O)c1sc(Nc2ccccc2)nc1N | -8 | 12* | 1.3* | -0.39 | 16628* | 1584 | 4168*
Cc1noc(C)c1COC(=O)c1ccccc1NC(=O)Cc1ccccc1 | 21 | 1.4 | 0.8 | 0.29 | nt | nt | nt
COc1ccc(C2=Nn3c(nnc3-c3ccccc3OC)SC2)cc1OC | 4 | 41* | 0.21 | 0.74 | 31124* | nt | 43008*
N#CCOc1nc(N2CCCC2)nc(N2CCCC2)n1 | nt | nt | -0.98 | nt | nt | nt | nt
CCCC[C@@H]1CN=C(N)N1CC(C)(C)C | nt | nt | -0.95 | nt | nt | nt | nt
CCOc1ccc(C2c3c(oc4ccccc4c3=O)C(=O)N2c2ccc(C)cn2)cc1OC (stereo unspecified) | 9 | 2.5 | -0.057 | 0.35 | nt | nt | nt
SMILES | AP ELISA ortho | D1 allo mod | hDAT+cocaine | WNV NS2B-NS3 inh | D1 mod confirm | D1 ag no DA | Isoprot counter
COC(=O)c1sccc1NC(=O)c1cc(C)on1 | 13 | 3.4* | nt | -1.9 | 10948* | 1860 | 3180*
N#CCSC1=Nc2ccccc2C2=NC(CCC(=O)N3CCN(c4ccccc4)CC3)C(=O)N12 (stereo unspecified) | 10 | -0.25 | 0.46 | 0.64 | nt | nt | nt
CN1CCc2nc(NC(=O)c3cccc(OC(F)F)c3)sc2C1 | nt | nt | -0.76 | nt | nt | nt | nt
CCn1cnc2sc(C(=O)N3CCN(Cc4ccc5c(c4)OCO5)CC3)c(C)c2c1=O | 15 | nt | nt | 0.3 | nt | nt | nt
CC(C#N)On1c(SC(C)C#N)nc2ccccc2c1=O (stereo unspecified) | 15 | 4.2* | -1.2 | 0.18 | 11488* | nt | 2448
O=C(CC1(O)C(=O)Nc2cc(Cl)cc(Cl)c21)c1ccncc1 (stereo unspecified) | 4 | 3.5* | -1.5 | -0.28 | 7604 | 1960 | 2456
CCn1cnc2sc(C(=O)N(Cc3ccc(N(C)C)cc3)Cc3ccco3)c(C)c2c1=O | 1 | 4.9* | 0.11 | 1.4 | 12360* | nt | 3104*
COc1ccc(S(=O)(=O)Nc2ccc3c(c2)OCO3)cc1OC | 9 | 3.1* | -1.1 | 0.27 | 9304* | 1612 | 2820
COc1cc(C)nc(-n2nc(C)cc2OC)n1 | nt | nt | 0.53 | nt | nt | nt | nt
CCc1ccc(-c2csc3ncn(CC(=O)N4CCOCC4)c(=O)c23)cc1 | nt | nt | 0.95 | nt | nt | nt | nt
N#Cc1c2n(c3c(=O)n(Cc4ccccc4Cl)cnc13)CCCC2 | 5 | 3.4* | 0.049 | -1.5 | 9264* | 1636 | 3972*
Cc1c(C#N)c2ncn(Cc3ccccn3)c(=O)c2n1-c1ccccc1 | nt | nt | 1.4 | nt | nt | nt | nt
CCOC(=O)c1sc2nc(N3CCOCC3)c3c(c2c1N)CC(C)(C)N(C)C3 | nt | 3.1* | -0.99 | nt | 12684* | 1612 | 3440*
COc1ccc(CCN2C(=O)CC(N3CCOCC3)C2=O)cc1OC (stereo unspecified) | nt | nt | -0.072 | nt | nt | nt | nt
C=CCOc1c2ccc(C(=O)NCCc3ccc(C)cc3)cc2nn1C | nt | nt | -0.13 | nt | nt | nt | nt
COc1ccc(C(=O)CSc2nc3cccnc3n2C)cc1 | nt | nt | -1.1 | nt | nt | nt | nt
Cn1c(SCC(=O)NCc2ccco2)nc2ccccc2c1=O | 2 | -0.16 | -0.17 | 1.3 | nt | nt | nt
N#CCSc1nnc(Cc2cccc3ccccc23)n1C1CCCCC1 | -6 | nt | 0.73 | 1.1 | nt | nt | nt
CCCCCCn1c(NCC)nc2c1c(=O)[nH]c(=O)n2C | -6 | 5.3* | -1.1 | 0.53 | 9696* | 1604 | 3124*
Cc1oc(-c2ccc(Cl)cc2)nc1CN1CCC(C(=O)NCCCN2CCOCC2)CC1 | 5 | 3.6* | 0.21 | -0.11 | 6764 | 1668 | 2408
N#CC1=C(N)S[C@H](C(=O)C23CC4CC(CC(C4)C2)C3)[C@H]1c1ccncc1 | 5 | 12* | -0.091 | 0.22 | 12784* | 1676 | 5388*
CCOC(=O)c1c(NC(=O)Cc2cccs2)sc(C)c1C | -6 | 13* | -1.5 | -1.4 | 15008* | 1728 | 4084*
CCOC(=O)c1nn(-c2ccc3c(c2)OCO3)cc1O | -7 | 0.074 | -0.36 | -1.6 | nt | nt | nt
Cc1ccc(NC(=O)C2(N(CC(C)C)C(=O)Cn3nnnc3N)CCCCC2)cc1 | -1 | 5.4* | -0.39 | 0.07 | 5068 | nt | 2248
COc1cccc(Nc2nc(N)nc(C(F)(F)F)n2)c1 | 6 | 11* | -0.55 | 1.8 | 14320* | 1712 | 4140*
